Measurements from different studies.
pEC50, pIC50: −log10 of the molar value.
Read-out: cell growth or viability

COc1cc(Nc2nccc(-c3cnn4nc(OC)ccc34)n2)cc(C(F)(F)F)c1 — pIC50 (SAOS-2; ATP luminescence): 6.49
CC1(C)C(=O)NC2=C1C(=O)C(=O)c1ccccc12 — pIC50 (FaDu; 72 h): 5.38
C[C@H](Nc1ccc2c(c1)OCCn1cc(N3C(=O)OC[C@H]3C(F)F)nc1-2)C(N)=O — pEC50 (HCC1954; 5 days): 6.97
CN(C)CC[C@@H](c1ccc(Cl)cc1)c1ccccn1 — pIC50 (FaDu; 72 h): < 4.70
N[C@H]1CC[C@H](N[C@@H]2C[C@H]2c2ccccc2)CC1 — pEC50 (TF-1a; resazurin; 96 h): 10.05
CC[C@@]1(O)C(=O)OCc2c1cc1n(c2=O)Cc2cc3ccccc3nc2-1 — pIC50 (P388; MTT; 96 h): 7.85
CC(C)C[C@H](NC(=O)[C@H](Cc1ccccc1)NC(=O)c1cnccn1)B(O)O — pIC50 (J82; ATP luminescence): 8.00
O=C(O)c1ccc(CN2CCC(CN[C@@H]3C[C@H]3c3ccccc3)CC2)cc1 — pEC50 (TF-1a; resazurin; 96 h): 7.12
C[C@]12CC[C@@H]3c4ccc(O)cc4CC[C@H]3[C@@H]1CC[C@@H]2O — EC90 (CAPAN-1; ATP luminescence; 72 h): 213000 nM
C/C(=N\NC(=O)c1cccc(S(=O)(=O)N2CCN(C)CC2)c1)c1cc(Cl)ccc1O — pEC50 (TF-1a; resazurin; 96 h): 5.90
CC(=O)Nc1cccc(-n2c(=O)n(C3CC3)c(=O)c3c(Nc4ccc(I)cc4F)n(C)c(=O)c(C)c32)c1 — viability (SW-620; resazurin; 1.56 nM; 72 h): 56.3%
